According to ChEMBL document CHEMBL2157928, “Diarylheptanoid glycosides from Tacca plantaginea and their effects on NF-κB activation and PPAR transcriptional activity” (Bioorg Med Chem Lett, 2012):

Assays:
Assay type in all cases: cell-based
[1] = molecular target: T1, Peroxisome proliferator-activated receptor alpha (Homo sapiens, UniProt Q07869); experiment: Transactivation of GAL4-fused PPARalpha ligand binding domain transfected in human HepG2 cells after 20 hrs by luciferase reporter gene assay
T1 sequence (Q07869 whole entry): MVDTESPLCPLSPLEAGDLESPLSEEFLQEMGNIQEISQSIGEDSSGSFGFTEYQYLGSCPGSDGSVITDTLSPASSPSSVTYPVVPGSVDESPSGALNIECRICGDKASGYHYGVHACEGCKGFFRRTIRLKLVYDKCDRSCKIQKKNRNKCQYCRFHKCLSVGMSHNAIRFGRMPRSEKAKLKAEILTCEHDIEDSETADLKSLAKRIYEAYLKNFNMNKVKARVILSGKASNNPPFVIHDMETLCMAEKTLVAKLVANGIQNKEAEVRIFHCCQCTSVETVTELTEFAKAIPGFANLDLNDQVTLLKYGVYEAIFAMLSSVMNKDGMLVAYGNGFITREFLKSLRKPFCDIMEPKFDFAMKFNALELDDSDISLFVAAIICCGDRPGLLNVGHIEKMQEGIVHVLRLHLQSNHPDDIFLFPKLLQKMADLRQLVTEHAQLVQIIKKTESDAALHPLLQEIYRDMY
Summary of the method: (§1)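 PPARα transactivation was measured by luciferase reporter in HepG2 cells. Activity was compared with a vehicle group, and ciprofibrate (1 µM) was the positive control.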

HepG2 [2] = experiment: Cytotoxicity against human HepG2 cells assessed as cell viability at 10 uM after 24 hrs by MTS assay; conditions: hepg2, 24 h
[3] = molecular target: T2, Peroxisome proliferator-activated receptor (Homo sapiens, UniProt P37231+Q07869+Q03181); experiment: (§2) Transactivation of PPAR transfected in human HepG2 cells after 20 hrs by luciferase reporter gene assay
T2 sequence (P37231 whole entry): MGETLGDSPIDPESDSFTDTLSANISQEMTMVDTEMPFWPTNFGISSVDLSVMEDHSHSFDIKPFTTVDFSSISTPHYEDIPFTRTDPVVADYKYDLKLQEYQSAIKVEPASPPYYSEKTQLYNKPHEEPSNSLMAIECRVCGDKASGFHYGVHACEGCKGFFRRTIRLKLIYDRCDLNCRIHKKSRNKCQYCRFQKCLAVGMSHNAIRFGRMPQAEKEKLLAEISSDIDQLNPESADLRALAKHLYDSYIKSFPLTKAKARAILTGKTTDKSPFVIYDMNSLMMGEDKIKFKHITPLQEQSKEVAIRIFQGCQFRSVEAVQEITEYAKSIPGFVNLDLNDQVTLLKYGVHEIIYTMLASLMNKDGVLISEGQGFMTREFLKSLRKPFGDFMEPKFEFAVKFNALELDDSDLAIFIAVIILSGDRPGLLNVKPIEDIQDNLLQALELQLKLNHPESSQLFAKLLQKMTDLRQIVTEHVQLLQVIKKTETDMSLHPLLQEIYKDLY
T2 sequence (Q07869 whole entry): T1 sequence (Q07869 whole entry)
T2 sequence (Q03181 whole entry): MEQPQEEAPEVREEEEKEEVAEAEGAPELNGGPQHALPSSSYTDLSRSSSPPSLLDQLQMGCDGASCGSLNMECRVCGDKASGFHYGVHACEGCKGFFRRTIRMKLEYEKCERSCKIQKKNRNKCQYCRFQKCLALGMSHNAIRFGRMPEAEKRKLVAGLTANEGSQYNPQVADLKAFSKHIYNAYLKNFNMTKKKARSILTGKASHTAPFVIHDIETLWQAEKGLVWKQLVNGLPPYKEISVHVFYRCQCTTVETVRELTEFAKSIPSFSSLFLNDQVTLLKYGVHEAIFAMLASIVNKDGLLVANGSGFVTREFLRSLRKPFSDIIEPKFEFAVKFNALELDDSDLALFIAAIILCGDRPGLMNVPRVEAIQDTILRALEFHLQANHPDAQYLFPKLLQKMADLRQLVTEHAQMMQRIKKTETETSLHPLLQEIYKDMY

[4] = molecular target: Peroxisome proliferator-activated receptor (Homo sapiens) (UniProt P37231+Q07869+Q03181); experiment: as §2
HepG2 [5] = experiment: (§3) Inhibition of NF-kappaB expressed in human HepG2 cells assessed as inhibition of TNFalpha-induced luciferase activity preincubated for 1 hr followed by TNFalpha challenge measured after 1 hr by reporter gene assay
Summary of the method: (§4)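 HepG2 cells transfected with an NF-κB-luciferase reporter were pretreated with compound at 0.1, 1 and 10 µM, then stimulated with TNF-α at 10 ng/mL. Sulfasalazine at 10 µM served as positive control. Luciferase activity was read. Data are mean ± SD (n = 3), with Dunnett's multiple comparison test, and IC50 was derived from the dose–response.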

[6] = as §3; summary of the method: as §4
[7] = molecular target: T3, Peroxisome proliferator-activated receptor delta (Homo sapiens, UniProt Q03181); experiment: (§5) Transactivation of GAL4-fused PPARbeta (delta) ligand binding domain transfected in human HepG2 cells after 20 hrs by luciferase reporter gene assay
T3 sequence (Q03181 whole entry): T2 sequence (Q03181 whole entry)
Summary of the method: (§6)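 For PPARβ(δ), luciferase transactivation was measured in HepG2 cells against a vehicle group, with L-165041 (1 µM) as positive control. EC50 came from the dose–response, given as mean ± SD (n = 3), with a cutoff of EC50 > 50 µM for inactivity.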

[8] = molecular target: T4, Peroxisome proliferator-activated receptor delta (Homo sapiens) (UniProt Q03181); experiment: as §5; summary of the method: as §6
T4 sequence (whole entry): T2 sequence (Q03181 whole entry)

[9] = molecular target: T5, Peroxisome proliferator-activated receptor gamma (Homo sapiens, UniProt P37231); experiment: Transactivation of GAL4-fused PPARgamma ligand binding domain transfected in human HepG2 cells after 20 hrs by luciferase reporter gene assay
T5 sequence (P37231 whole entry): T2 sequence (P37231 whole entry)

[10] = molecular target: T6, Peroxisome proliferator-activated receptor gamma (Homo sapiens) (UniProt P37231); experiment: Transactivation of GAL4-fused PPARgamma ligand binding domain transfected in human HepG2 cells assessed as upregulation of gene expression at 10 uM by luciferase reporter gene assay relative to control
T6 sequence (whole entry): T2 sequence (P37231 whole entry)
Summary of the method: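 In HepG2 cells, PPARγ luciferase transactivation was expressed as fold over the vehicle group. Troglitazone (1 µM) was the positive control, and significance was set against vehicle at p < 0.01.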

[11] = molecular target: T7, Peroxisome proliferator-activated receptor alpha (Homo sapiens) (UniProt Q07869); experiment: Transactivation of GAL4-fused PPARalpha ligand binding domain transfected in human HepG2 cells at 10 uM after 20 hrs by luciferase reporter gene assay relative to control; summary of the method: as §1
T7 sequence (whole entry): T1 sequence (Q07869 whole entry)

SMILES	EC50 [1] [µM]	Activity (HepG2 [2])	EC50 [3] [µM]	Activity [4]	inhibition (HepG2 [5])	IC50 [6] [µM]	EC50 [7] [µM]	Activity [8]	EC50 [9] [µM]	fold change (FC) [10]	fold change (FC) [11]
OC[C@H]1O[C@@H](O[C@H](CCc2ccc(O)cc2)C[C@H](O)CCc2ccc(O)cc2)[C@H](O)[C@@H](O)[C@@H]1O	> 50	Non-toxic	1.2	Dose-dependent effect	Dose-dependent effect	6.2	29.3	Dose-dependent effect	> 50		
OC[C@H]1O[C@@H](Oc2ccc(CCCC[C@H](O)CCc3ccc(O[C@@H]4O[C@H](CO)[C@@H](O)[C@H](O)[C@H]4O)c(O)c3)cc2O)[C@H](O)[C@@H](O)[C@@H]1O [PLANTAGINEOSIDE B]	> 50	Non-toxic	10.4	Dose-dependent effect		> 10	13.1	Dose-dependent effect	33.1	1.5	1.3
OC[C@H]1O[C@@H](O[C@H](CCc2ccc(O)c(O)c2)C[C@H](O)CCc2ccc(O)c(O)c2)[C@H](O)[C@@H](O)[C@@H]1O	> 50	Non-toxic	9.9	Dose-dependent effect	Dose-dependent effect	9.4	23.1	Dose-dependent effect	> 50		1.3
O=C(O)c1cc(/N=N/c2ccc(S(=O)(=O)Nc3ccccn3)cc2)ccc1O [SULFASALAZINE]						0.9					
OC[C@H]1O[C@@H](O[C@H](CCc2ccc(O)c(O)c2)C[C@H](O)CCc2ccc(O)cc2)[C@H](O)[C@@H](O)[C@@H]1O	42.9	Non-toxic	0.3	Dose-dependent effect	Dose-dependent effect	0.9	15.6	Dose-dependent effect	> 50		1.4
O=C(CCCCc1ccc(O[C@@H]2O[C@H](CO)[C@@H](O)[C@H](O)[C@H]2O)c(O)c1)CCc1ccc(O[C@@H]2O[C@H](CO)[C@@H](O)[C@H](O)[C@H]2O)c(O)c1 [PLANTAGINEOSIDE A]	47.1	Non-toxic	7	Dose-dependent effect		> 10	11	Dose-dependent effect	> 50		1.4
CCCc1c(OCCCOc2ccc(OCC(=O)O)cc2)ccc(C(C)=O)c1O							0.65				
OC[C@H]1O[C@@H](O[C@@H]2C[C@H](CCc3ccc(O)c(O)c3)O[C@H](c3ccc(O)c(O)c3)C2)[C@H](O)[C@@H](O)[C@@H]1O [PLANTAGINEOSIDE C]	> 50	Non-toxic	5.2	Dose-dependent effect	Dose-dependent effect	8	30.1	Dose-dependent effect	> 50		
